This note sets out measurements from ChEMBL document CHEMBL4680121, “Development of (4-methoxyphenyl)-1H-tetrazol-5-amine regioisomers as a new class of selective antitubercular agents” (Eur J Med Chem, 2020).

Data set [1] relates to Escherichia coli. The data set can be described thus: Antibacterial activity against Escherichia coli ATCC 25922 assessed as bacterial growth inhibition measured after 18 hrs by two-fold serial microdilution method. Format: functional. The gist of the method:
(§1)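 Two-fold serial broth microdilution in MH II medium following modified CLSI procedures. Compounds were dissolved in DMSO and diluted in medium to at most 1% solvent, tested from 0.03125 to 512 μg/ml. Final inoculum 10^6 CFU/ml. MIC was taken as the lowest concentration with no visible growth after 18 h at 35 °C.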
(In broth dilution the organism is exposed to a series of concentrations in liquid medium.)

Data set [2] deals with Staphylococcus epidermidis. Kind of data set: Antibacterial activity against Staphylococcus epidermidis ATCC 35984/RP62A assessed as bacterial growth inhibition measured after 18 hrs by two-fold serial microdilution method. Format: functional. Put shortly:
as §1

The subject of data set [3] is Staphylococcus epidermidis. Kind of data set: Antibacterial activity against Staphylococcus epidermidis ATCC 12228 assessed as bacterial growth inhibition measured after 18 hrs by two-fold serial microdilution method. Format: functional. The gist of the method:
as §1

For data set [4], the system named is Staphylococcus epidermidis. Kind of data set: Antibacterial activity against Staphylococcus epidermidis ATCC 1457 assessed as bacterial growth inhibition measured after 18 hrs by two-fold serial microdilution method. The class given is functional. Put shortly:
as §1

Data set [5] deals with Staphylococcus aureus. Kind of data set: Antibacterial activity against Staphylococcus aureus ATCC 6538 assessed as bacterial growth inhibition measured after 18 hrs by two-fold serial microdilution method. The class given is functional. Put shortly: as §1
Data set [6] has as its system Staphylococcus aureus. The data set can be described thus: Antibacterial activity against Staphylococcus aureus NCTC 4163 assessed as bacterial growth inhibition measured after 18 hrs by two-fold serial microdilution method. Format: functional. Put shortly: as §1
Data set [7] concerns Pseudomonas aeruginosa. The data set can be described thus: Antibacterial activity against Pseudomonas aeruginosa NCTC 6749 assessed as bacterial growth inhibition measured after 18 hrs by two-fold serial microdilution method. Format: functional. Put shortly: as §1
In data set [8] the test system is Pseudomonas aeruginosa. Kind of data set: Antibacterial activity against Pseudomonas aeruginosa PAO1 assessed as bacterial growth inhibition measured after 18 hrs by two-fold serial microdilution method. The class given is functional. Put shortly:
as §1

The test system of data set [9] is Klebsiella pneumoniae. Kind of data set: Antibacterial activity against Klebsiella pneumoniae ATCC 10031 assessed as bacterial growth inhibition measured after 18 hrs by two-fold serial microdilution method. Format: functional. Put shortly:
as §1

Data set [10] has as its system Proteus vulgaris. The data set can be described thus: Antibacterial activity against Proteus vulgaris NCTC 4635 assessed as bacterial growth inhibition measured after 18 hrs by two-fold serial microdilution method. The class given is functional. The gist of the method: as §1
For data set [11], the system named is Mycobacterium tuberculosis. Kind of data set: Antitubercular activity against Mycobacterium tuberculosis H37Rv ATCC 25618 assessed as inhibition of microbial growth by classical test tube method. The class given is functional. Put shortly: (§2)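 Classical test-tube serial dilution in Youmans' modified Proskauer–Beck liquid medium with 10% bovine serum. Inoculum came from 14-day-old cultures. Compounds were given as DMSO solutions (stock 10 mg/ml), diluted geometrically in medium to 3.1–100 µg/ml, and incubated at 37 °C. MIC is the minimum concentration inhibiting growth relative to a no-compound control.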

The subject of data set [12] is Mycobacterium tuberculosis. The data set can be described thus: Antitubercular activity against Mycobacterium tuberculosis Spec.192 assessed as inhibition of microbial growth by classical test tube method. Format: functional. Put shortly:
as §2

Data set [13] relates to Mycobacterium intracellulare. Kind of data set: Antimycobacterial activity against Mycobacterium intracellulare assessed as inhibition of microbial growth incubated for 1 week by MABA method. Conditions: 168 h, time 1 weeks. Format: functional. Put shortly:
(§3)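 Microplate Alamar Blue assay using two-fold serial microdilution in Middlebrook 7H9 broth with 10% OADC, compounds 0.125–512 µg/ml from DMSO stocks. Inoculum came from fresh LJ culture, was adjusted to McFarland 1 and diluted 1:20. Plates were incubated 1 week at 37 °C, Alamar blue was added and plates were re-incubated 24 h. MIC was the lowest concentration preventing the blue-to-pink change. Each plate carried growth and sterile controls.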

Data set [14] deals with Mycobacterium tuberculosis. The data set can be described thus: Antitubercular activity against Mycobacterium tuberculosis H37Rv ATCC 25618 assessed as inhibition of microbial growth incubated for 1 week by MABA method. Conditions: H37Rv ATCC 25618, 168 h, time 1 weeks. Format: functional. The gist of the method: (§4)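 Microplate Alamar Blue assay in Middlebrook 7H9 broth with 10% OADC. Inoculum from fresh LJ culture was adjusted to McFarland 1 and diluted 1:20. DMSO stocks were two-fold serially diluted to final 0.125–512 µg/ml, with growth and sterile controls. Plates ran 1 week at 37 °C, then Alamar blue was added for 24 h. MIC is the lowest concentration preventing the blue-to-pink change.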

For data set [15], the system named is Mycobacterium tuberculosis. Kind of data set: Antitubercular activity against Mycobacterium tuberculosis Spec.192 assessed as inhibition of microbial growth incubated for 1 week by MABA method. Format: functional. Conditions: Mycobacterium tuberculosis, 192, 168 h; time 1 weeks. Put shortly: as §4
The test system of data set [16] is Mycobacterium avium. Kind of data set: Antimycobacterial activity against Mycobacterium avium assessed as inhibition of microbial growth incubated for 1 week by MABA method. The class given is functional. Conditions: 168 h, time 1 weeks. The gist of the method: as §4
For orientation: Alamar Blue is a resazurin reagent that responds to reducing activity.

For data set [17], the system named is Mycobacterium kansasii. Kind of data set: Antibacterial activity against Mycobacterium kansasii assessed as inhibition of microbial growth incubated for 1 week by MABA method. The class given is functional. The settings on record: 168 h, time 1 weeks. Put shortly: as §3
The subject of data set [18] is Mycobacterium scrofulaceum. Kind of data set: Antibacterial activity against Mycobacterium scrofulaceum assessed as inhibition of microbial growth incubated for 1 week by MABA method. The class given is functional. The settings on record: 168 h, time 1 weeks. The gist of the method:
as §3

For data set [19], the system named is Mycolicibacterium fortuitum. Kind of data set: Antibacterial activity against Mycobacterium fortuitum assessed as inhibition of microbial growth incubated for 1 week by MABA method. The class given is functional. Conditions: 168 h, time 1 weeks. Put shortly:
as §3

The test system of data set [20] is Mycobacterium xenopi. The data set can be described thus: Antibacterial activity against Mycobacterium xenopi assessed as inhibition of microbial growth incubated for 1 week by MABA method. Format: functional. Conditions: 168 h, time 1 weeks. The gist of the method: as §3
Data set [21] deals with V79. The data set can be described thus: Cytotoxicity against Chinese Hamster V79 cells assessed as reduction in cell viability measured after 72 hrs by MTT assay. The settings on record: Cricetulus griseus, V79, 72 h. Format: cell-based. The gist of the method: (§5)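 MTT viability assay on cells grown in DMEM with 10% heat-inactivated FBS, penicillin/streptomycin and 20 mM HEPES at 37 °C/5% CO2. Cells were seeded at 1×10^4 per well and allowed to adhere for 24 h, then the medium was refreshed. Compounds were added at 20–140 μM for 72 h at 37 °C, followed by MTT (0.5 mg/mL in serum-free medium) for 4 h. Untreated cells served as control. IC50 is the concentration giving 50% growth inhibition versus control.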
(Formazan colour is commonly taken as a measure of viable cells.)

The subject of data set [22] is HaCaT. The data set can be described thus: Cytotoxicity against human HaCaT cells assessed as reduction in cell viability measured after 72 hrs by MTT assay. Format: cell-based. The gist of the method: as §5
The subject of data set [23] is V79. Kind of data set: Cytotoxicity against Chinese Hamster V79 cells assessed as reduction in cell viability at 100 uM measured after 72 hrs by MTT assay. Format: cell-based, Cricetulus griseus. Conditions: v79, 72 h. Put shortly: as §5
Data set [24] concerns HaCaT. The data set can be described thus: Cytotoxicity against human HaCaT cells assessed as reduction in cell viability at 100 uM measured after 72 hrs by MTT assay. The class given is cell-based. The gist of the method:
as §5

Data set [25] deals with Mycobacterium scrofulaceum. Kind of data set: Potency index, ratio of isoniazid MIC to test compound MIC for antibacterial activity against Mycobacterium scrofulaceum assessed as inhibition of microbial growth incubated for 1 week by MABA method. The class given is functional. Conditions: time 1 weeks.

Usually MIC stands for the least concentration at which growth counts as inhibited. In the case of `COc1ccc(NC(=S)Nc2ccc(Br)cc2)cc1`, the minimal inhibitory concentration (MIC) in data set [1], in data set [2], in data set [3], in data set [4], in [5] and in [6] was > 256 µg/mL each time. The MIC in data set [7] is > 256 µg/mL; in data set [8], > 256 µg/mL; in data set [9], > 256 µg/mL; in data set [10] it was > 256 µg/mL; in [11], 25 µg/mL; in [12], 25 µg/mL.
Broadly, the IC50 is the concentration that inhibits the measured activity by half. Take `COc1ccc(Nc2nnnn2-c2cccc(F)c2)cc1`: the minimal inhibitory concentration (MIC) in data set [13] is 64 µg/mL; in data set [14] it was 16 µg/mL; in data set [15], 16 µg/mL; in data set [1] it was > 256 µg/mL; in data set [16] it was 128 µg/mL; in data set [17], 256 µg/mL. Further, the MIC in data set [18] is 16 µg/mL; in data set [19], 256 µg/mL; in data set [20] it was 128 µg/mL; in data set [2] it was > 256 µg/mL; in data set [3], > 256 µg/mL; in data set [4], > 256 µg/mL. In addition, the minimum inhibitory concentration (MIC) in data set [5], in data set [6], in data set [7], in data set [8], in data set [9] and in data set [10] was > 256 µg/mL in each case. The IC50 in data set [21] is 123 µM; in data set [22], 101 µM. Besides, the Activity entry in data set [23] and in data set [24] was “Non-Toxic” in each case. Besides, the Ratio in data set [25] turned out to be 4.
Take `CC[C@@H](CO)NCCN[C@@H](CC)CO` [ETHAMBUTOL]: the MIC in data set [14] is 2 µg/mL; in data set [15] it was 2 µg/mL; in data set [11] it was < 3.1 µg/mL; in data set [12], < 3.1 µg/mL.
Regarding `NNC(=O)c1ccncc1` [ISONIAZID], the MIC in data set [13] was 64 µg/mL; in data set [14], 0.125 µg/mL; in data set [15], 0.125 µg/mL; in [16], 32 µg/mL; in data set [17] it was 32 µg/mL; in data set [18], 64 µg/mL. Moreover, the MIC in data set [19] amounted to 128 µg/mL; in data set [20] it was 64 µg/mL; in data set [11], 6.25 µg/mL; in data set [12], 6.25 µg/mL.
As for `CO[C@H]1/C=C/O[C@@]2(C)Oc3c(C)c(O)c4c(O)c(c(/C=N/N5CCN(C)CC5)c(O)c4c3C2=O)NC(=O)/C(C)=C\C=C\[C@H](C)[C@H](O)[C@@H](C)[C@@H](O)[C@@H](C)[C@H](OC(C)=O)[C@@H]1C` [RIFAMPIN], the MIC in [14] is 1 µg/mL; in data set [15] it was 1 µg/mL; in [11], < 3.1 µg/mL; in data set [12], < 3.1 µg/mL.
Take `CN[C@@H]1[C@H](O[C@H]2[C@H](O[C@H]3[C@H](O)[C@@H](O)[C@H](N=C(N)N)[C@@H](O)[C@@H]3N=C(N)N)O[C@@H](C)[C@]2(O)C=O)O[C@@H](CO)[C@H](O)[C@H]1O` [STREPTOMYCIN]: the minimal inhibitory concentration (MIC) is 1 µg/mL in data set [14], 1 µg/mL in data set [15], < 3.1 µg/mL in data set [11] and < 3.1 µg/mL in [12].
